# From PubChem
# Sampled rows, rich in hits. Any-hit rate of the full collection: about 2.5%.
# Env fusion inh: inhibitors of HIV Env-mediated cell fusion; HeLa-JRFL Env/CEM21 cell fusion, luciferase; inhibition, % at 12.3 µM; hit rate 1.1% among 360,000;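 active means mean replicate inhibition score of at least 50 and every replicate individually at or above 50; inconclusive means only one of the two criteria met; inactive means mean below 50 and not all replicates reaching 50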;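 further: 0% = plate neutral controls and 100% = maraviroc near 300 nM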
# N-glyco inh: blocks N-linked glycosylation in D54 reporter cells; D54 ERlucT glycosylation luciferase reporter, 24 h; percent of 100 nM tunicamycin response; reporter increase, % at 12.5 µM; hit rate 0.23% among 360,000; AID 588692;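 active means mean luciferase reporter signal, scaled so untreated is 0 and the glycosylation-blocking control 100, at or above a set limit in every replicate; inconclusive means mean reaches the limit but not every replicate does; inactive means mean below the limit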;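 further: luciferase carries N-glycosylation sites so blocking glycosylation raises the light; 0% = median of neutral control wells and 100% = median of 100 nM tunicamycin wells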
# FN deposition inh: fibronectin deposition inhibition. AH1F fibroblasts, Alexa488-fibronectin deposition fluorescence, overnight. inhibition, % at 12.6 µM. hit rate 0.086% among 350,000;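 active means mean inhibition across replicates of 30% or more, regardless of how many single replicates reach that level; inconclusive means mean under 30% yet at least half of replicates reach 30%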;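 further: positive control wells lacked labelled fibronectin entirely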
#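 Test system: AH1F fibroblast monolayer depositing Alexa488-labelled fibronectin into matrix. Input: 10000 cells per well. Technique: fluorescence, ex 485 nm, em 525 nm. Buffer or medium: DMEM plus 2% serum, read in PBS. Timing: 1 h cell adhesion before compound, then overnight fibronectin incubation. Compound: single dose, pinned. Read-out basis: inhibition from reduced deposited-fibronectin fluorescence.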
# MLL AF4-AF9 inh: inhibitors of human MLL-AF4/AF9 interaction | AlphaScreen, biotin-AF4 peptide binding to FLAG-AF9 | inhibition, % at 10 µM | hit rate 0.47% among 350,000 | AID 651704;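 active means every replicate reaching a set inhibition limit, whatever the replicate mean, cut at about 25% in these data; inconclusive means mean inhibition reaches that limit but some replicates miss it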;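 further: 0% = plate neutral control median and 100% = total signal loss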
# Target sequence (P42568 whole entry, looked up): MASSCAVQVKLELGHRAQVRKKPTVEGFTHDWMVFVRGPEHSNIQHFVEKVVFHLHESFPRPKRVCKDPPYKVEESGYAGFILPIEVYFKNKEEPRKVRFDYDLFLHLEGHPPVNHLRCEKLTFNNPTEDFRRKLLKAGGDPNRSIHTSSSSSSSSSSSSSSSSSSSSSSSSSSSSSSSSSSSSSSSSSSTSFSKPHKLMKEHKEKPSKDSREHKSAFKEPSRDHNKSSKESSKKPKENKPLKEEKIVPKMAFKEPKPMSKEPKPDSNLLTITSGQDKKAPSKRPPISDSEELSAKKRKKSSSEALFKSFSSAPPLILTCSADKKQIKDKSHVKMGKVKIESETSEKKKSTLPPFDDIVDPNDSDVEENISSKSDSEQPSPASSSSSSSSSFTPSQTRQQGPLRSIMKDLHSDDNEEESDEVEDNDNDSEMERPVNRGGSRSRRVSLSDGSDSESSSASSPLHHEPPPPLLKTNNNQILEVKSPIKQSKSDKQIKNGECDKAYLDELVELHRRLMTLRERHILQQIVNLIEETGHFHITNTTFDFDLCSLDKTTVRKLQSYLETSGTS
# EWS-Fli inh: blocks EWS/Fli oncoprotein-driven transcription | A673 NR0B1-luciferase reporter, viability-normalised | inhibition, % at 12.6 µM | hit rate 0.67% among 350,000;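 active means mean inhibition of at least 50% after viability correction, with every replicate also passing that limit; inconclusive means mean reaches 50% but only one of two replicates passes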;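 further: firefly luciferase signal divided by Alamar Blue viability fluorescence both relative to DMSO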
# PAX8 reporter: lowers PAX8-driven luciferase in RMG-I cells; RMG-I TPO-luciferase reporter, SteadyGlo, 24 h; inhibition, % at 12.6 µM; hit rate 1.2% among 360,000; AID 652154;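 active means mean replicate inhibition at least 60% with every replicate also reaching 60%; inconclusive means only one of the two criteria is met; inactive means mean below 60% and not all replicates reaching 60%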;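 further: luciferase light reporting Pax8 driven TPO promoter activity; plate controls were median of neutral control wells for no effect and mitoxantrone controls for full effect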
# The depositor's hits bear a star; ? = inconclusive; · = not tested or not shown; [ ] = another dose, or the depositor's remark.
SMILES,Env fusion inh,N-glyco inh,FN deposition inh,MLL AF4-AF9 inh,EWS-Fli inh,PAX8 reporter
C[C@@H]1CCCCO[C@H](CN(C)Cc2ccncc2)[C@H](C)CN([C@@H](C)CO)C(=O)c2cc(NC(=O)Nc3ccc(C(F)(F)F)cc3)ccc2O1,-6.0[16.7 µM],·,·,1.0,33.7,92.1*
CO/N=C/c1ccc(N2CCN(C(=O)c3cccc(C(F)(F)F)c3)CC2)c([N+](=O)[O-])c1,67.8*,-4.6,2.2,·,·,·
O=C(CCC(=O)c1ccccc1)NCCc1c[nH]c2ccccc12,·,0.9,2.5,0.7,10.4,121.9*
C[C@H]1CN([C@@H](C)CO)C(=O)Cc2cc(NC(=O)Nc3ccc4c(c3)OCO4)ccc2O[C@H]1CN(C)S(=O)(=O)c1cccs1,92.2*[16.7 µM],·,·,·,6.9,19.5
COC(=O)c1c(C)oc(C)c1S(=O)(=O)NC(c1ccccc1)c1ccccc1,67.8*,-2.6,-1.7,·,-2.2,-0.5
O=C(NCC[C@H]1CC[C@@H](NC(=O)c2ccc3c(c2)OCO3)[C@@H](CO)O1)Nc1cc(F)ccc1F,-11.7[16.7 µM],·,0.7,9.6,-3.8,-16.8
C[C@@H]1CN([C@@H](C)CO)C(=O)Cc2cc(NS(=O)(=O)c3cccs3)ccc2O[C@H]1CN(C)Cc1ccc(C(F)(F)F)cc1,77.5*[16.7 µM],·,·,2.7,32.9,91.4*
C[C@H](CO)N1C[C@H](C)[C@H](CN(C)S(=O)(=O)c2ccc(Cl)cc2)Oc2c(NC(=O)NC3CCCCC3)cccc2C1=O,·,·,2.6,1.8,19.8,92.2*
COc1cccc(NC(=O)N2CC(=O)N3[C@@H](CO)[C@H](c4ccc(C#CC5CCCC5)cc4)[C@@H]3C2)c1,·,·,-13.1,7.2,·,8.5
C[C@H](CO)N1C[C@H](C)[C@H](CN(C)CC2CC2)Oc2ccc(NC(=O)Cc3cn(C)c4ccccc34)cc2CC1=O,24.4[16.7 µM],·,·,9.3,-24.2,·
CC(O)(CS(=O)(=O)Cc1cccc(C(F)(F)F)c1)C(=O)Nc1cccc(C(F)(F)F)c1 (stereo not drawn),58.8*,13.8,·,·,·,·
CCCC(=O)Nc1ccc2c(c1)OC[C@H](C)N(Cc1ccccn1)C[C@H](C)[C@H](OC)CN(C)C2=O,0.6[16.7 µM],·,2.7,0.4,13.6,-0.7
C[C@H](CO)N1C[C@H](C)[C@H](CN(C)S(=O)(=O)c2cn(C)cn2)Oc2ccc(NC(=O)Nc3ccc(C(F)(F)F)cc3)cc2CC1=O,-134.0,59.8*,5.0,1.2,61.1*,42.9
CC(=O)N(C)C[C@H]1Oc2ncc(-c3ccc(C)cc3)cc2C(=O)N([C@@H](C)CO)C[C@H]1C,3.3[16.7 µM],·,·,-5.0,-11.5,·
CNc1nc(NCCOc2ccccc2Cl)c2sccc2n1,30.7,-3.5,5.4,6.4,2.8,-4.7
COc1ccc(F)cc1C1=CC(=O)C[C@H](c2ccc3c(c2)OCO3)C1,·,30.3*,-4.4,4.4,53.0*,-1.7
C[C@@H]1CN([C@H](C)CO)C(=O)c2cccc(NC(=O)Nc3ccc(C(F)(F)F)cc3)c2O[C@@H]1CN(C)C(=O)Nc1ccccc1,-2.7[16.7 µM],·,·,4.0,7.6,11.4
CC(C)(C)n1nnnc1C(c1ccccn1)N(Cc1ccccc1)Cc1ccc(Cl)cc1 (stereo not drawn),127.4*,-8.8,-16.0,·,·,19.7
CCCNC(=O)N(C)C[C@H]1Oc2ncc(C#CCc3ccccc3)cc2C(=O)N([C@H](C)CO)C[C@@H]1C,3.0[16.7 µM],·,·,-2.0,1.7,-7.4
COc1cccc(C#Cc2ccc([C@H]3[C@@H](CO)N(C(=O)C4CCCC4)[C@H]3C#N)cc2)c1,68.9*[16.7 µM],·,8.3,5.3,2.4,82.2*
COc1ccc([Si](C)(C)[C@@H]2[C@@H](CC(=O)N3Cc4ccccc4C[C@H]3CO)O[C@]3(C(=O)N(C)c4c(Br)cc(C)cc43)[C@H]2C)cc1,0.8[16.7 µM],·,·,0.8,-1.4,80.7*
C[C@@H]1CCCCO[C@H](CN(C)Cc2ccc(C(F)(F)F)cc2)[C@@H](C)CN([C@H](C)CO)C(=O)c2cc(NC(=O)Nc3ccc(C(F)(F)F)cc3)ccc2O1,12.4[16.7 µM],·,-1.4,·,-11.0,-9.3
CC(=O)NC(c1ccc2ccccc2c1)c1ccc2cccnc2c1O (stereo not drawn),-15.1,-8.5,-10.6,3.7,40.1,92.7*
C[C@@H]1CN([C@H](C)CO)S(=O)(=O)c2ccc(-c3ccccc3)cc2O[C@H]1CN(C)Cc1ccccc1,55.1*[16.7 µM],·,-6.5,·,27.6,·
COc1ccc(CN(C)C[C@@H]2Oc3c(NC(=O)C4CCCCC4)cccc3C(=O)N([C@H](C)CO)C[C@@H]2C)cc1,-16.4[16.7 µM],·,·,-3.4,8.5,16.4
SMILES,Env fusion inh,N-glyco inh,FN deposition inh,MLL AF4-AF9 inh,EWS-Fli inh,PAX8 reporter
C[C@H](CO)N1C[C@H](C)[C@H](CN(C)C(=O)Nc2ccc(F)cc2)OCCCC[C@H](C)Oc2ccc(NS(=O)(=O)c3ccc(Cl)cc3)cc2C1=O,-16.5[16.7 µM],·,-2.7,-5.5,5.9,61.1*
CCOc1cc(S(=O)(=O)n2cc(-c3ccc(F)cc3)c(N)n2)cc(OCC)c1OCC,·,-6.0,·,·,·,·
Cc1ccc(-c2ccc3c(c2)O[C@H](CN(C)Cc2ccccc2)[C@H](C)CN([C@H](C)CO)S3(=O)=O)cc1,18.2[16.7 µM],·,-19.2,6.9,11.1,·
CO[C@@H]1CN(C)C(=O)c2cc(NC(C)=O)ccc2OC[C@@H](C)N(C(=O)CC2CC2)C[C@H]1C,-4.4[16.7 µM],·,·,-0.8,0.1,·
C[C@@H]1CCCCO[C@H](CN(C)C(=O)CCCN(C)C)[C@@H](C)CN([C@H](C)CO)C(=O)c2cc(NC(=O)c3ccccc3)ccc2O1,-3.9[16.7 µM],·,·,-2.4,-1.2,-2.7
Cc1ccn2cc(-c3ccc(NC(=O)c4ccco4)cc3)nc2c1,-112.5,-9.3,32.1*,·,·,-64.7
CN(C)CCNc1ccc(-c2nn(C)c(=O)c3ccccc23)cc1[N+](=O)[O-],25.0,3.1,12.3,3.8,3.6,0.2
O=[N+]([O-])c1ccc(C2CCCC/C2=N\OCc2cccc(F)c2)c([N+](=O)[O-])c1 (stereo not drawn),84.8*,-8.4,4.9,·,·,·
CCOc1ccc(NS(=O)(=O)c2cc(NC(=O)CCNC(=O)c3ccco3)ccc2OC)cc1,-47.8,2.4,-2.5,-2.7,1.4,3.4
O=C(N/N=C/c1sc(N2CCOCC2)nc1-c1ccccc1)c1cccc(S(=O)(=O)N2CCOCC2)c1,88.2*,0.8,5.8,-13.6,10.5,49.5
CC(C)(C)c1ccc(C(=O)NCCOc2ccccc2F)cc1,-6.8,-18.3,-1.4,-1.3,74.9*,28.7
CS(=O)(=O)N(Cc1ccc(Cl)cc1)c1ccc(C(=O)NCCC2=CCCCC2)cc1,85.3*,0.5,·,·,·,·
C[C@H]1CN([C@@H](C)CO)C(=O)Cc2cc(NC(=O)CCC(F)(F)F)ccc2O[C@H]1CN(C)Cc1ccc(C(=O)O)cc1,·,·,·,-2.9,-3.0,9.8
